What is called Kd is the concentration at which binding is half-saturated. Read a high Kd as weaker binding.

Holding throughout (assay type): binding
For experiment [1], the target named is tau aggregates (Tau-441 human) (Homo sapiens, UniProt P10636). Briefly: Fluorimeter assay with aliquots of the tau aggregation. The note with it: tau aggregates at different time points.
Experiment [2] has as its target tau (0N4R) aggregates, sucrose gradient fractions (Homo sapiens, UniProt P10636). The gist of the method:
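Tau aggregates were separated by sucrose gradient ultracentrifugation into 10–50% fractions, and the 20% fraction was characterised by TEM. Each fraction was titrated with the test compound and fluorescence intensity was read. Kd was obtained by curve fitting (n = 3–6). Ratios compare Kd with the 50% sucrose tau Kd, and tau Kd with the Kd for Aβ40 aggregates at 200 min.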

In another experiment the target is Aβ40 aggregates (Homo sapiens, UniProt P05067). The gist of the method: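 Aβ40 aggregates were taken at 90 min, 200 min and 24 h from a compound-free aggregation run and ultracentrifuged. They were titrated with a range of probe concentrations, and fluorescence intensity was read. Kd was obtained by curve fitting (n = 3). Binding ratio is Kd relative to the Kd of the 50% sucrose tau fraction.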

Like-named read-outs stand apart in the source and are kept apart here.

Sequence of Aβ40 aggregates (P05067 672-711 limits assumed): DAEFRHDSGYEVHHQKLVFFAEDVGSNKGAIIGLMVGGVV
Sequence of tau (0N4R) aggregates, sucrose gradient fractions (P10636 1-383 isoform P10636-6): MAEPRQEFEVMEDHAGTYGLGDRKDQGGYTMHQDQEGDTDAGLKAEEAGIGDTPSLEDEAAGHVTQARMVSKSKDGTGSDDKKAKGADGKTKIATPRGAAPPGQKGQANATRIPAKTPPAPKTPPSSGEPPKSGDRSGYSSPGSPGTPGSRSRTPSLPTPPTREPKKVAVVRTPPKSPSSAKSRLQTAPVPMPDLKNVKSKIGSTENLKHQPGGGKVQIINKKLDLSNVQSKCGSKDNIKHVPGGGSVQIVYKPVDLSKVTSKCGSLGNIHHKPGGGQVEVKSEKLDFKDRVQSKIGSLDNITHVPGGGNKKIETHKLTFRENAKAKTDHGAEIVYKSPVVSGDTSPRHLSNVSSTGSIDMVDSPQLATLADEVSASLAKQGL
Sequence of tau aggregates (Tau-441 human) (P10636 1-441 isoform P10636-8): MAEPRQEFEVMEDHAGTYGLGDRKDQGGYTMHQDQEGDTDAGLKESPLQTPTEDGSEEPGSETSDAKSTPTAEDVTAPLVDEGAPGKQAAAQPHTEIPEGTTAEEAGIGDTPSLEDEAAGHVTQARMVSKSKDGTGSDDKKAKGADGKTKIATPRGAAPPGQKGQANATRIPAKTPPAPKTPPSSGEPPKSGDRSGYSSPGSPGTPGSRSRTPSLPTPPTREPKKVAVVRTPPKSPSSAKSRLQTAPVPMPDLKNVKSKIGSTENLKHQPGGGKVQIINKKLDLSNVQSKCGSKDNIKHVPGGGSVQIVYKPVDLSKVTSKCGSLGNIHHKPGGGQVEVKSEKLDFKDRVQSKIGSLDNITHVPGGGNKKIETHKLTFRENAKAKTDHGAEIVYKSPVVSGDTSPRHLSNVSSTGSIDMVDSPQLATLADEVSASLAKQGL

With `O=C(O)Cc1cc(-c2ccc(C(=O)O)s2)sc1-c1ccc(-c2sc(-c3ccc(C(=O)O)s3)cc2CC(=O)O)s1` [pFTAA, 3''',4'-bis(carboxymethyl)-[2,2':5',2'':5'',2''':5''',2''''-quinquethiophene]-5,5''''-dicarboxylic acid], the “emission spectrum shift over the tau aggregation” value in experiment [1] is “No emission spectrum shifts”. The “binding ratio (Kd compared with the 50% sucrose tau Kd)” value in experiment [2] (10% sucrose tau) was determined as 148; in experiment [2] (20% sucrose tau) it was 14; in experiment [2] (30% sucrose tau), 26; in experiment [2] (40% sucrose tau) it was 6; in experiment [2] (50% sucrose tau), 1; on Aβ40 aggregates (200 minute Aβ), 5. Moreover, the “binding ratio (Kd compared with the 50% sucrose tau Kd)” value at Aβ40 aggregates (24 hour Aβ) is given as 3. For the same compound, the Kd in experiment [2] (10% sucrose tau fraction) is 29600 ± 2100 nM; in experiment [2] (20% sucrose tau fraction), 2750 ± 570 nM; in experiment [2] (40% sucrose tau fraction), 1290 ± 200 nM; in experiment [2] (50% sucrose tau fraction), 200 ± 10 nM; on Aβ40 aggregates (Aβ40 aggregates at 90 min) it was “no binding affinity”; at Aβ40 aggregates (Kd, Aβ40 aggregates at 200 min) it was 930 ± 300 nM. Binding at Aβ40 aggregates (Kd, Aβ40 aggregates at 24 h) was characterised by a dissociation constant (Kd) of 650 ± 190 nM.

These data come from article PMC8159431 (Chemical Science, 2020).
